Assay results published in publication PMC7941214 (Journal of medicinal chemistry, 2019).
Values joined by “and” are separate entries in the source; they are usually repeats but may differ in a detail not shown here. Equal values may be shown once.

Assays:
Log P determination = details: n-octanol/water, Au by FAAS
E. faecium ATCC 700221 = experiment: Broth microdilution MIC/MBC, E. faecium; type: cell-based, Enterococcus faecium; details: for MIC E. faecium ATCC 700221: value before the parentheses, two values = two repeats; for MBC E. faecium ATCC 700221: value in parentheses
In short: (§1)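 CLSI broth microdilution in cation-adjusted Mueller–Hinton broth. Log-phase cultures were diluted to 7.5 × 10^5 CFU/mL, then mixed 1:1 with 2-fold serial dilutions of gold complexes from DMSO or water stocks, in triplicate, and held 37 °C, 18 h, static. MIC: lowest concentration giving >90% inhibition by OD600 against medium-only and bacteria-only wells. […] E. coli ATCC 25922 quality control was checked each run with ciprofloxacin and […].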

[1] = system: K. pneumoniae ATCC 700603; experiment: Broth microdilution MIC/MBC, K. pneumoniae; type: cell-based, Klebsiella pneumoniae; details: for MIC K. pneumoniae ATCC 700603: value before the parentheses, two values = two repeats; for MBC K. pneumoniae ATCC 700603: value in parentheses
In short: as §1

P. aeruginosa NCTC 13437 = experiment: Broth microdilution MIC/MBC, P. aeruginosa; type: cell-based, Pseudomonas aeruginosa; details: for MIC P. aeruginosa NCTC 13437: value before the parentheses, two values = two repeats; for MBC P. aeruginosa NCTC 13437: value in parentheses
In short: as §1

A. baumannii NCTC 13420 = experiment: Broth microdilution MIC/MBC, A. baumannii; type: cell-based, Acinetobacter baumannii; details: for MIC A. baumannii NCTC 13420: value before the parentheses, two values = two repeats; for MBC A. baumannii NCTC 13420: value in parentheses
E. cloacae NCTC 13405 = experiment: Broth microdilution MIC/MBC, E. cloacae; type: cell-based, Enterobacter cloacae; details: for MIC E. cloacae NCTC 13405: value before the parentheses, two values = two repeats; for MBC E. cloacae NCTC 13405: value in parentheses
In short: as §1

E. coli ATCC 25922 = experiment: Broth microdilution MIC/MBC, E. coli; type: cell-based, Escherichia coli; details: for MIC E. coli ATCC 25922: value before the parentheses, two values = two repeats; for MBC E. coli ATCC 25922: value in parentheses
In short: as §1

S. aureus JE2 (USA300) = experiment: Broth microdilution MIC/MBC, S. aureus; type: cell-based, Staphylococcus aureus; details: for MIC S. aureus JE2 (USA300): value before the parentheses, two values = two repeats; for MBC S. aureus JE2 (USA300): value in parentheses
In short: as §1

SMILES | log P (Log P determination) | MIC E. faecium ATCC 700221 (E. faecium ATCC 700221) | MBC E. faecium ATCC 700221 (E. faecium ATCC 700221) | MIC K. pneumoniae ATCC 700603 [1] | MBC K. pneumoniae ATCC 700603 [1] | MIC P. aeruginosa NCTC 13437 (P. aeruginosa NCTC 13437) | MBC P. aeruginosa NCTC 13437 (P. aeruginosa NCTC 13437) | MIC A. baumannii NCTC 13420 (A. baumannii NCTC 13420) | MBC A. baumannii NCTC 13420 (A. baumannii NCTC 13420) | MIC E. cloacae NCTC 13405 (E. cloacae NCTC 13405) | MBC E. cloacae NCTC 13405 (E. cloacae NCTC 13405) | fold enhancement of activity over auranofin, E. cloacae (E. cloacae NCTC 13405; vs auranofin) | MIC E. coli ATCC 25922 (E. coli ATCC 25922) | MBC E. coli ATCC 25922 (E. coli ATCC 25922) | MIC S. aureus JE2 (USA300) (S. aureus JE2 (USA300)) | MBC S. aureus JE2 (USA300) (S. aureus JE2 (USA300)) | fold enhancement of activity over auranofin, E. coli (E. coli ATCC 25922; vs auranofin) | fold enhancement of activity over auranofin, S. aureus (S. aureus JE2 (USA300); vs auranofin) | fold enhancement of activity over auranofin, E. faecium (E. faecium ATCC 700221; vs auranofin) | MIC S. aureus (S. aureus JE2 (USA300))
CC[PH](CC)(CC)[Au][S]C1OC(CO)C(O)C(O)C1O [Compound 10, (1-Thio-β-D-galatopyranosato)(triethylphosphine) Gold(I)] | −0.73 | 0.1 µM and 0.2 µM | 0.5 µM | 251 µM | 251 µM | 251 µM | 251 µM | 31 µM | 31 µM | 63 µM | 63 µM | 3 | 16 µM | 16 µM | 0.02 µM | 0.1 µM | – | – | – | –
CC[PH](CC)(CC)[Au][S]C1OC(CO)C(O)C(O)C1O [Compound 11, (1-Thio-D-mannopyranosato)(triethylphosphine) Gold(I)] | −0.59 | 0.1 µM and 0.06 µM | 0.5 µM | 502 µM | 502 µM | 502 µM | 502 µM | 31 µM | 63 µM | 125 µM | 251 µM | – | 16 µM | 16 µM | – | 0.1 µM | – | – | – | –
CC[P+](CC)(CC)[Au-][S][C@@H]1OC(CO)[C@@H](O)[C@H](O)C1NC(C)=O (stereo partly drawn) [Compound 12, (2-Acetamido-2-deoxy-1-thio-β-D-glucopyranosato)-(triethylphosphine) Gold(I)] | −0.89 | 0.05 µM and 0.1 µM | 0.5 µM | 464 µM | 464 µM | 464 µM | 464 µM | 15 µM and 29 µM | 116 µM | 116 µM | 232 µM | – | 7 µM and 4 µM | 7 µM | 0.02 µM | 0.05 µM | 2–3 | 2–3 | – | –
CC[PH](CC)(CC)[Au][O]C1OC(CO)C(OC2OC(CO)C(O)C(O)C2O)C(O)C1O [Compound 13, [β-D-Galactopyranosyl-(1→4)-β-D-glucopyranosato]-(triethylphosphine) Gold(I)] | – | 0.09 µM | 0.4 µM | 381 µM | 381 µM | 381 µM | 381 µM | 24 µM and 48 µM | 190 µM | 190 µM | 190 µM | – | 24 µM | 24 µM | – | 0.09 µM | – | – | – | –
CC[PH](CC)(CC)[Au][S]C1OC(CO)C(OC2OC(CO)C(O)C(O)C2O)C(O)C1O (stereo not shown) [Compound 14] | −1.69 | – | 0.4 µM | >381 µM | – | 381 µM | 381 µM | 24 µM | 24 µM | 190 µM | 190 µM | – | 12 µM | 12 µM | – | 0.09 µM | – | – | – | –
CC[PH](CC)(CC)[Au][S]c1ccccc1 [Compound 15, (Benzenethiolato)(triethylphosphine) Gold(I)] | 2.20 | 0.6 µM | 1 µM | >603 µM | – | 302 µM | 302 µM | – | > 603 µM | 75 µM | 603 µM | – | 151 µM | 151 µM | 0.02 µM | 0.6 µM | – | – | – | –
CC[PH](CC)(CC)[Au][S]c1ccccc1N [Compound 16, (2-Aminobenzenethiolato)(triethylphosphine) Gold(I)] | 0.61 | 0.02 µM | 0.1 µM | 146 µM | 146 µM | 291 µM | 291 µM | 18 µM and 36 µM | 18 µM | – | – | – | 36 µM | 36 µM | 0.009 µM | 0.6 µM | – | – | more than 7 | in the nanomolar range
CC[P+](CC)(CC)[Au-][S]CC(=O)OC [Compound 22, (Methyl Mercaptoacetatato)(triethylphosphine) Gold(I)] | 1.75 | – | 0.6 µM | 76 µM | 76 µM | 305 µM | 305 µM | 19 µM | 76 µM | 38 µM | 152 µM | – | 76 µM | 76 µM | – | 0.02 µM | – | – | – | in the nanomolar range
CC[P+](CC)(CC)[Au-][S]CC(F)(F)F [Compound 23, (2,2,2-Trifluoroethanethiolato)(triethylphosphine) Gold(I)] | 2.08 | 0.6 µM | 1 µM | 149 µM | 149 µM | 149 µM | 149 µM | 37 µM and 74 µM | 149 µM | 37 µM | 149 µM | – | 74 µM | 74 µM | 0.009 µM | 0.1 µM | – | – | – | in the nanomolar range
CP(C)C.[Cl][Au] [Compound 24, (Trimethylphosphine)gold Chloride] | 0.16 | 0.4 µM | 3 µM | 7 µM and 13 µM | 13 µM | 52 µM | 52 µM | 7 µM and 13 µM | 13 µM | 3 µM | 3 µM | – | 7 µM | 7 µM | 0.1 µM and 0.2 µM | 1.6 µM | – | – | – | –
CCCC[PH](CCCC)(CCCC)[Au][Cl] [Compound 26, (Tri-n-butylphosphine)gold Chloride] | >3.99 | 5 µM | 5 µM | 147 µM | 147 µM | 74 µM | 74 µM | 74 µM and 147 µM | 147 µM | >589 µM | – | – | >589 µM | – | 2 µM | 4 µM | – | – | – | –
[Cl][Au].c1ccc(P(c2ccccc2)c2ccccc2)cc1 [Compound 27, (Triphenylphosphine)gold Chloride] | >3.94 | 4 µM | 4 µM | >518 µM | – | >518 µM | – | – | 518 µM | >518 µM | – | – | >518 µM | – | 1 µM and 2 µM | 4 µM | – | – | – | –
COc1ccc([P+]([Au-][Cl])(c2ccc(OC)cc2)c2ccc(OC)cc2)cc1 [Compound 28, (Tris(4-methoxyphenyl)phosphine)gold Chloride] | >4.09 | 3 µM | 3 µM | >438 µM | – | >438 µM | – | >438 µM | – | >438 µM | – | – | >438 µM | – | 2 µM | 3 µM | – | – | – | –
Fc1ccc([PH+](c2ccc(F)cc2)c2ccc(F)cc2)cc1.[Cl][Au] [Compound 29, (Tris(4-fluorophenyl)phosphine)gold Chloride] | >4.04 | 2 µM and 4 µM | 4 µM | >467 µM | – | >467 µM | – | 29 µM and 58 µM | 233 µM | >467 µM | – | – | >467 µM | – | – | – | – | – | – | –
